This is an account of results in ChEMBL document CHEMBL4834495, “A Green-Absorbing, Red-Fluorescent Phenalenone-Based Photosensitizer as a Theranostic Agent for Photodynamic Therapy” (ACS Med Chem Lett, 2021).

Activity calls are given as the source filed them. The rule behind the calls is not given here.

Data set [1] can be described thus: Absorption property of the compound in PBS containing 1% DMSO assessed as maximum absorption wavelength at pH 7.4 by UV-visible spectrophotometric method. It is filed as physicochemical. Particulars: buffer.
The nature of data set [2]: Induction of singlet oxygen generation in PBS assessed as singlet oxygen quantum yield at pH 7.4 irradiated with 415 nm LED light by ABDA sensor based UV-Vis spectrometer analysis. Type of data set: functional.
Data set [3] can be described thus: Fluorescence property of the compound in DMSO assessed as quantum yield. It is filed as physicochemical.
In data set [4] the test system is PANC-1. Briefly: Antitumor activity against human PANC-1 cell 3D spheroids assessed as reduction in spheroid diameter at 0.063 to 1.5 uM incubated for 3 hrs followed by irradiation with 525 nm green lamp light for 15 mins and measured after 27 hrs by ReadyProbes Blue/Green reagent based cell viability imaging analysis. It is filed as functional. To be noted: dose 0.063-1.5 µM, time 1815.0 min. Summed up:
(§1)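 PANC-1 spheroids incubated 3 h with compound (0–1.5 μM), then either kept dark or irradiated 15 min with a green-filtered lamp (emission max 525 nm, 16.61 J/cm2). Diameter and morphology were assessed from bright-field images. Viability was imaged at 10× with the ReadyProbes Blue/Green kit: Hoechst 33342 stains all nuclei blue, and a green nuclear dye stains dead cells.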

The subject of data set [5] is PANC-1. Briefly: Antitumor activity against human PANC-1 cell 3D spheroids assessed as spheroid diameter at 0.063 to 1.5 uM incubated for 3 hrs under dark conditions by ReadyProbes Blue/Green reagent based cell viability imaging analysis. It is filed as functional. Particulars: dose 0.063-1.5 µM. In outline:
as §1

Data set [6] can be described thus: Emission property of the compound in DMSO assessed as maximum emission wavelength. It is filed as physicochemical.
A short description of data set [7]: Solubility of the compound in PBS containing 1% DMSO assessed as aggregate formation by measuring reduction in singlet oxygen formation irradiated with 530 nm LED light by ABDA sensor based UV-Vis spectrometer analysis. It is filed as physicochemical. To be noted: buffer.
Data set [8] in a line: Solubility of the compound in Opti-MEM medium assessed as aggregate formation by measuring reduction in fluorescence intensity at 9 uM by fluorescence analysis. Type of data set: physicochemical.
Data set [9] is described as follows: Induction of singlet oxygen generation in DMSO assessed as singlet oxygen quantum yield at pH 7.4 irradiated with 530 nm LED light by ABDA sensor based UV-Vis spectrometer analysis. It is filed as functional.
Data set [10] in a line: Photostability of the compound in PBS assessed as absorbance at 546 nm at 2 uM measured upon irradiation with 530 nm LED light in presence of BSA by absorbance based analysis. It is filed as physicochemical. To be noted: buffer.
Data set [11] can be described thus: Absorption property of the compound in PBS assessed as molar extinction coefficient in presence of BSA by absorbance based analysis. Type of data set: physicochemical. Particulars: buffer.
Data set [12] has as its system PANC-1. Briefly: Dark toxicity against human PANC-1 cells assessed as reduction in cell viability incubated for 24 hrs by MTT assay. Type of data set: functional, cell-based. Particulars: PANC-1, 24 h. In outline: (§2)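 PANC-1 cells were treated with compound (0–2 μM), then either kept dark or irradiated 15 min under a green-filtered lamp (emission max 525 nm, 16.61 J/cm2). Cells were then cultured 24 h in the dark, and viability was read by standard MTT assay. Data are mean ± SD, n = 9; IC50 was taken from the dose–response.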
(Formazan colour is commonly taken as a measure of viable cells.)

Data set [13] relates to PANC-1. Briefly: Antitumor activity against human PANC-1 cell 3D spheroids assessed as total spheroid breakage at 0.063 to 1.5 uM incubated for 3 hrs under dark conditions by ReadyProbes Blue/Green reagent based cell viability imaging analysis. It is filed as functional. To be noted: dose 0.063-1.5 µM. Summed up: as §1
Data set [14] in a line: Solubility of the compound in DMEM medium assessed as aggregate formation by measuring reduction in fluorescence intensity at 9 uM by fluorescence analysis. It is filed as physicochemical.
For data set [15], the system named is PANC-1. The data set can be described thus: Antitumor activity against human PANC-1 cell 3D spheroids assessed as spheroid cell death at 0.063 to 1.5 uM incubated for 3 hrs under dark conditions by Hoechst33342 staining based analysis. Type of data set: functional. Particulars: dose 0.063-1.5 µM. Summed up:
as §1

Data set [16] can be described thus: Absorption property of the compound in DMSO assessed as maximum absorption wavelength at pH 7.4 by UV-visible spectrophotometric method. Type of data set: physicochemical.
Data set [17] has as its system PANC-1. The data set can be described thus: Antitumor activity against human PANC-1 cell 3D spheroids assessed as total spheroid breakage at 1.5 uM incubated for 3 hrs followed by irradiation with 525 nm green lamp light for 15 mins and measured after 27 hrs by ReadyProbes Blue/Green reagent based cell viability imaging analysis. It is filed as functional. To be noted: time 1815.0 min. In outline: as §1

The test system of data set [18] is PANC-1. The data set can be described thus: Phototoxicity against human PANC-1 cells assessed as reduction in cell viability incubated for 3 hrs followed by 525 nm green-light irradiation for 15 mins and measured after overnight incubation by MTT assay. Type of data set: functional, cell-based. In outline: as §2
In data set [19] the test system is PANC-1. Briefly: Induction of apoptosis in human PANC-1 cells at 0.5 uM incubated for 3 hrs followed by incubation under dark conditions for 30 mins by Annexin V-FITC/PI staining based flow cytometric analysis. Type of data set: functional, cell-based. Particulars: time 210.0 min.
For data set [20], the system named is PANC-1. The data set can be described thus: Antitumor activity against human PANC-1 cell 3D spheroids assessed as spheroid cell death at 0.38 to 1.5 uM incubated for 3 hrs followed by irradiation with 525 nm green lamp light for 15 mins and measured after 27 hrs by Hoechst33342 nuclear staining based analysis. Type of data set: functional. To be noted: dose 0.38-1.5 µM, time 1815.0 min. Summed up:
as §1

Data set [21] can be described thus: Solubility of the compound in PBS containing 1% DMSO assessed as aggregate formation by measuring reduction in fluorescence intensity at 2 uM at pH 7.4 by fluorescence analysis. It is filed as physicochemical. Particulars: buffer, pH 7.4, 2 µM.
The subject of data set [22] is PANC-1. The data set can be described thus: Induction of apoptosis in human PANC-1 cells at 0.5 uM incubated for 3 hrs followed by irradiation with 525 nm green lamp light for 15 mins and measured after 24 hrs by Annexin V-FITC/PI staining based fluorescence microscopy. To be noted: time 1635.0 min.
For data set [23], the system named is PANC-1. Briefly: Induction of ROS production in human PANC-1 cells assessed as increase in green fluorescence intensity at 2 uM incubated for 3 hrs followed by irradiation with 530 nm LED light for 10 mins by DCFH2-DA staining based fluorescence microscopy. Particulars: time 190.0 min. Type of data set: functional, cell-based. Summed up:
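PANC-1 cells in reduced-serum Opti-MEM received compound from a DMSO stock (2 μM final) for 3 h, plus the ROS sensor DCFH2-DA. Cells were irradiated at 530 nm for 10 min (11.14 J/cm2). Green DCF fluorescence was imaged by fluorescence microscopy and compared with non-irradiated cells and with single-agent irradiated controls.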

Data set [24] relates to PANC-1. Briefly: Antitumor activity against human PANC-1 cell 3D spheroids assessed as changes in spheroid morphology and density incubated for 3 hrs followed by irradiation with 525 nm green lamp light for 15 mins and measured after 27 hrs by ReadyProbes Blue/Green reagent based cell viability imaging analysis. It is filed as functional. Particulars: dose 0.063-1.5 µM, time 1815.0 min. Summed up: as §1

The nature of data set [25]: Absorption property of the compound in PBS assessed as molar extinction coefficient by absorbance based analysis. It is filed as physicochemical. Particulars: buffer.
Data set [26] in a line: Induction of singlet oxygen generation in PBS assessed as singlet oxygen quantum yield at pH 7.4 irradiated with 490 nm LED light by ABDA sensor based UV-Vis spectrometer analysis. It is filed as functional.

With `Nc1cc2c3c(cccc3c1Br)C(=O)C=C2`, the values for the Activity in data set [1] and in data set [2] were 458 nm and 0.1, respectively.

On to `Nc1cc2c3c(cccc3c1)C(=O)C=C2`, for which the Activity was determined as 457 nm in [1] and 0.18 in data set [2].

In the case of `CCN(CC)c1ccc2c(-c3ccccc3C(=O)O)c3ccc(=[N+](CC)CC)cc-3oc2c1.[Cl-]` [RHODAMINE], in data set [3], the Activity came to 0.5.

Broadly, the IC50 is the concentration at which inhibition is half-maximal. In the case of `Nc1c(Br)cc2c3c(cccc13)C(=O)C(Br)=C2`, the outcome in data set [4], in data set [17], in data set [20], in data set [22] and in data set [23] was Active. Besides, the result in [5], in data set [13], in [15] and in [19] was inactive. The Activity is 602 nm in [6]; 0.47 in [9]; 546 nm in data set [1]; 12695 M⁻¹ cm⁻¹ in data set [11]; 525 nm in data set [16]; 0.29 in data set [3]. For the same molecule, the Activity entry in data set [18] and in [24] was “Dose-Dependent Effect” throughout. Also, the solubility result in data set [7], in [8], in [14] and in data set [21] was “Insoluble” each time. In addition, in data set [10], the Stabilty entry is “Stable”. Besides, the half-inhibitory concentration (IC50) is more than 2000 nM in data set [12] and 166 nM in [18] (PANC-1, light or radiation study).

Take `O=C1C=Cc2cccc3cccc1c23` [PERINAPHTHENONE]: the Activity in data set [25] was determined as 10000 M⁻¹ cm⁻¹; in data set [2], 1.

For `O=C1C=Cc2cccc3ccc(O)c1c23`, the values for the Activity in data set [1] and in data set [2] were 439 nm and 0.96, respectively.

As to `Nc1cc2c3c(c(O)ccc3c1)C(=O)C=C2`, the Activity in [1] is 485 nm; in [26], less than 0.01.

As to `COc1ccc2cccc3c2c1C(=O)C(Br)=C3`, the Activity in data set [1] was 427 nm; in data set [2] it was 0.89.

As to `O=C1OC2(c3ccccc31)c1cc(Br)c(O)c(Br)c1Oc1c2cc(Br)c(O)c1Br`, the Activity in [26] came to 0.57.

In the case of `COc1ccc2cccc3c2c1C(=O)C=C3`, the figures for the Activity in data set [1] and in [2] were 418 nm and 0.68, respectively.

Turning to `Nc1ccc2c3c(cccc13)C(=O)C=C2`, the Activity is 597 nm in data set [6]; 12736 M⁻¹ cm⁻¹ in data set [25]; less than 0.01 in [9]; 548 nm in data set [1]; 518 nm in [16]; 0.26 in data set [3].
